Activity calls are given as the source filed them. The calls are words filed in the database; no cut-off is given here.
Experiments:
[1] = target: T1, ATP-dependent translocase ABCB1 (Homo sapiens, UniProt P08183); experiment: Inhibition of P-gp in human HCT-15 cells assessed as increase in green fluorescence intensity at 0.1 to 10 uM incubated for 15 mins followed by incubation with EFFLUX-ID Green Detection Reagent and Hoeschst-33342 dye and measured after 30 mins by fluorescence analysis; type: cell-based; conditions: hct-15, 0.25 h, dose 0.1-10 µM
In short: (§1)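 5000 cells/well in phenol-red-free medium plated 24 h before; compounds 0.1, 1, 10 µM for 15 min, then EFLUXX-ID Green reagent (1:200) plus Hoechst-33342 1 µg/mL, 30 min 37 °C. Widefield imaging; median green intensity from 250 cells per well normalized to untreated wells. Mean ± SD of three wells; one-tailed t-test.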

[2] = target: T1, ATP-dependent translocase ABCB1; experiment: Inhibition of P-gp in human HT1197 cells assessed as increase in green fluorescence intensity at 0.1 to 10 uM incubated for 15 mins followed by incubation with EFFLUX-ID Green Detection Reagent and Hoeschst-33342 dye and measured after 30 mins by fluorescence analysis; type: cell-based; conditions: ht1197, 0.25 h, dose 0.1-10 µM; in short: as §1
[3] = tested on: SK-HEP1; experiment: Coadjutant activity against multidrug resistance in human SK-HEP1 cells assessed as potentiation of cisplatin-induced cell growth inhibition at 0.25 to 4 uM incubated for 72 hrs in presence of 0.25 uM cisplatin by SiR-DNA/CellTox Green Dye based fluorescence analysis; type: functional; conditions: dose 0.25-4 µM
In short: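 Cisplatin co-treatment, 72 h imaging growth assay (SiR-DNA nuclei minus CellTox Green dead cells, 500 cells/well, phenol-red-free medium). Combinations: inhibitor fixed with cisplatin 0.1–100 µM, or cisplatin fixed at 0.25 µM with inhibitor 0.25–4 µM. Three technical replicates, mean ± SD; two-tailed t-test.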

[4] = target: Voltage-dependent L-type calcium channel subunit alpha-1C (Rattus norvegicus, UniProt P22002); experiment: Inhibition of Cav1.2 in Wistar rat tail artery smooth muscle cells assessed as inhibition of Ba2+ current at 0.3 to 10 uM at holding potential of -50 mV by whole cell patch clamp analysis; type: toxicity, tissue-based; conditions: dose 0.3-10 µM
In short: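 Freshly dissociated rat tail main artery myocytes (collagenase XI, 37 °C). Whole-cell patch clamp, 20–22 °C; Cs-based internal, external with 30 mM TEA and 5 mM Ba2+. IBa1.2 evoked by 250-ms steps to 10 mV from −50 mV at 0.067 Hz; compound added cumulatively 0.3–10 µM; leak subtracted using 10 µM nifedipine. Amplitude as percent of control, n = 5.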

[5] = target: T1, ATP-dependent translocase ABCB1; experiment: Inhibition of P-gp in human HCT-15 cells assessed as increase in green fluorescence intensity at 1 to 10 uM incubated for 15 mins followed by incubation with EFFLUX-ID Green Detection Reagent and Hoeschst-33342 dye and measured after 30 mins by fluorescence analysis; type: cell-based; conditions: hct-15, 0.25 h, dose 1-10 µM; in short: as §1
[6] = tested on: HMC3; experiment: Cytotoxicity against human HMC3 cells assessed as effect on cell viability at 0.1 to 100 uM incubated for 24 to 72 hrs by MTT assay; type: toxicity, cell-based; conditions: hmc3, 100 µM, dose lower 0.1 µM, time lower 24 hrs, dose upper 100 µM, time upper 72 hrs
In short: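 HMC3 microglia in high-glucose DMEM/10% FBS, 37 °C 5% CO2, treated 0.1–100 µM for 24, 48 or 72 h; vehicle-treated controls. MTT 0.5 mg/mL, 4 h 37 °C, formazan dissolved in DMSO, read at 540 nm; viability as percent of control. Three independent experiments in triplicate, mean ± S.E.M., one-way ANOVA with Tukey.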

[7] = tested on: U-87 MG; experiment: Coadjutant activity against multidrug resistance in human U-87 MG cells assessed as potentiation of etoposide-induced cell growth inhibition at 4 uM incubated for 72 hrs in presence of 0.04 to 40 uM etoposide by SiR-DNA/CellTox Green Dye based fluorescence analysis; type: functional; conditions: U-87MG ATCC
In short: (§2)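 Growth by live-cell imaging: 500 cells/well plated with SiR-DNA and CellTox Green dye; serial dilutions in phenol-red-free complete medium added next day. Imaged at addition and at 72 h. Live cells = SiR-DNA nuclei minus CellTox-positive dead cells; percentage growth calculated. Three technical replicates; two-tailed t-test. Inhibitor paired with anticancer drug at fixed or scaled levels.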

[8] = tested on: A498; experiment: Coadjutant activity against multidrug resistance in human A498 cells assessed as potentiation of vincristine-induced cell growth inhibition at 0.25 to 4 uM incubated for 72 hrs in presence of 0.2 uM vincristine by SiR-DNA/CellTox Green Dye based fluorescence analysis; type: functional; conditions: dose 0.25-4 µM; in short: as §2
[9] = target: T1, ATP-dependent translocase ABCB1; experiment: Inhibition of P-gp in human CAKI-2 cells assessed as increase in green fluorescence intensity at 0.1 to 10 uM incubated for 15 mins followed by incubation with EFFLUX-ID Green Detection Reagent and Hoeschst-33342 dye and measured after 30 mins by fluorescence analysis; type: cell-based; conditions: caki-2, 0.25 h, dose 0.1-10 µM; in short: as §1
[10] = tested on: MeWo; experiment: Coadjutant activity against multidrug resistance in human MeWo cells assessed as potentiation of vincristine-induced cell growth inhibition at 4 uM incubated for 72 hrs in presence of 0.02 to 20 uM vincristine by SiR-DNA/CellTox Green Dye based fluorescence analysis; type: functional; in short: as §2
[11] = tested on: A498; experiment: Coadjutant activity against multidrug resistance in human A498 cells assessed as potentiation of vincristine-induced cell growth inhibition by measuring cell growth at 4 uM incubated for 72 hrs in presence of 0.02 to 20 uM vincristine by SiR-DNA/CellTox Green Dye based fluorescence analysis; type: functional; parameters: scale not given: the % may be the effect or the level left; in short: as §2
[12] = target: T1, ATP-dependent translocase ABCB1; experiment: Inhibition of P-gp in human A498 cells assessed as increase in green fluorescence intensity at 0.1 to 10 uM incubated for 15 mins followed by incubation with EFFLUX-ID Green Detection Reagent and Hoeschst-33342 dye and measured after 30 mins by fluorescence analysis; type: cell-based; conditions: a498, 0.25 h, dose 0.1-10 µM; in short: as §1
[13] = tested on: U-87 MG; experiment: Coadjutant activity against multidrug resistance in human U-87 MG cells assessed as potentiation of vincristine-induced cell growth inhibition at 4 uM incubated for 72 hrs in presence of 0.02 to 20 uM vincristine by SiR-DNA/CellTox Green Dye based fluorescence analysis; type: functional; conditions: U-87MG ATCC; in short: as §2
[14] = tested on: HT-29; experiment: Coadjutant activity against multidrug resistance in human HT-29 cells assessed as potentiation of vincristine-induced cell growth inhibition at 4 uM incubated for 72 hrs in presence of 0.02 to 20 uM vincristine by SiR-DNA/CellTox Green Dye based fluorescence analysis; type: functional; in short: as §2
[15] = tested on: HCT-116 (Homo sapiens); experiment: Coadjutant activity against multidrug resistance in human HCT-116 cells assessed as potentiation of cisplatin-induced cell growth inhibition at 0.25 to 4 uM incubated for 72 hrs in presence of 0.25 uM cisplatin by SiR-DNA/CellTox Green Dye based fluorescence analysis; conditions: dose 0.25-4 µM
[16] = target: T1, ATP-dependent translocase ABCB1; experiment: Inhibition of P-gp in human HCT-15 cells assessed as increase in green fluorescence intensity at 0.1 to 1 uM incubated for 15 mins followed by incubation with EFFLUX-ID Green Detection Reagent and Hoeschst-33342 dye and measured after 30 mins by fluorescence analysis; type: cell-based; conditions: hct-15, 0.25 h, dose 0.1-1 µM; in short: as §1

T1 sequence (P08183 whole entry): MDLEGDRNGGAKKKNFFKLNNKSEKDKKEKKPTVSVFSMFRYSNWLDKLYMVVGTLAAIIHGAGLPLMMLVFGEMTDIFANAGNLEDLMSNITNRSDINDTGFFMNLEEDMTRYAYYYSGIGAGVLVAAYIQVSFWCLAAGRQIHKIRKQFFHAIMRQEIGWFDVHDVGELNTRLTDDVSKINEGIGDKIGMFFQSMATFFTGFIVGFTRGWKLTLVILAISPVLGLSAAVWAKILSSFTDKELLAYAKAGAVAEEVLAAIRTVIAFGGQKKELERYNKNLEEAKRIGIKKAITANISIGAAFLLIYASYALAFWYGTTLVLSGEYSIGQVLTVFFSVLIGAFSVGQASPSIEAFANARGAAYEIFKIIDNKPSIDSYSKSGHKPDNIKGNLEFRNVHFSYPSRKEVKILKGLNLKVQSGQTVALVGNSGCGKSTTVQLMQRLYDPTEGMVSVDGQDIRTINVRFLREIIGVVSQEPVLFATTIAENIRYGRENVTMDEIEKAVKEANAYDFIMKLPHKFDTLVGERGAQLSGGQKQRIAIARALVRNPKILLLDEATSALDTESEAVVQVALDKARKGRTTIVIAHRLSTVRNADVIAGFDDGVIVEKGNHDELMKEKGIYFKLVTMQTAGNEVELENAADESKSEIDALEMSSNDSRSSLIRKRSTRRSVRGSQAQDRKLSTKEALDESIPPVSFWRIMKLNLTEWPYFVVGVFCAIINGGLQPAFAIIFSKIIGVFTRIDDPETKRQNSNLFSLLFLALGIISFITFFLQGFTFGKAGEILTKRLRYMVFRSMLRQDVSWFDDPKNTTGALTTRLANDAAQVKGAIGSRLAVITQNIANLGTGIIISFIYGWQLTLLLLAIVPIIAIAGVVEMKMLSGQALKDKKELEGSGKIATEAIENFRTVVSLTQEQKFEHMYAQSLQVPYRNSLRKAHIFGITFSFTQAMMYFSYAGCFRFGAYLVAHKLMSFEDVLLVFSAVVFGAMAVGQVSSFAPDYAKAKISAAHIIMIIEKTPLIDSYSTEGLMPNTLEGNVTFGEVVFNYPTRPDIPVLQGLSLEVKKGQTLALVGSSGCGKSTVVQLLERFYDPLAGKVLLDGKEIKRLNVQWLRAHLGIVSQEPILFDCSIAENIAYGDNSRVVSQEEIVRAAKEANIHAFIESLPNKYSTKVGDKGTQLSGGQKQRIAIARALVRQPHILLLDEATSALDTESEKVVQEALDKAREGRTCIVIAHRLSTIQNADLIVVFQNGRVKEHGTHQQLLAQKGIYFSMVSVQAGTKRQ
Sequence of Voltage-dependent L-type calcium channel subunit alpha-1C (P22002 whole entry): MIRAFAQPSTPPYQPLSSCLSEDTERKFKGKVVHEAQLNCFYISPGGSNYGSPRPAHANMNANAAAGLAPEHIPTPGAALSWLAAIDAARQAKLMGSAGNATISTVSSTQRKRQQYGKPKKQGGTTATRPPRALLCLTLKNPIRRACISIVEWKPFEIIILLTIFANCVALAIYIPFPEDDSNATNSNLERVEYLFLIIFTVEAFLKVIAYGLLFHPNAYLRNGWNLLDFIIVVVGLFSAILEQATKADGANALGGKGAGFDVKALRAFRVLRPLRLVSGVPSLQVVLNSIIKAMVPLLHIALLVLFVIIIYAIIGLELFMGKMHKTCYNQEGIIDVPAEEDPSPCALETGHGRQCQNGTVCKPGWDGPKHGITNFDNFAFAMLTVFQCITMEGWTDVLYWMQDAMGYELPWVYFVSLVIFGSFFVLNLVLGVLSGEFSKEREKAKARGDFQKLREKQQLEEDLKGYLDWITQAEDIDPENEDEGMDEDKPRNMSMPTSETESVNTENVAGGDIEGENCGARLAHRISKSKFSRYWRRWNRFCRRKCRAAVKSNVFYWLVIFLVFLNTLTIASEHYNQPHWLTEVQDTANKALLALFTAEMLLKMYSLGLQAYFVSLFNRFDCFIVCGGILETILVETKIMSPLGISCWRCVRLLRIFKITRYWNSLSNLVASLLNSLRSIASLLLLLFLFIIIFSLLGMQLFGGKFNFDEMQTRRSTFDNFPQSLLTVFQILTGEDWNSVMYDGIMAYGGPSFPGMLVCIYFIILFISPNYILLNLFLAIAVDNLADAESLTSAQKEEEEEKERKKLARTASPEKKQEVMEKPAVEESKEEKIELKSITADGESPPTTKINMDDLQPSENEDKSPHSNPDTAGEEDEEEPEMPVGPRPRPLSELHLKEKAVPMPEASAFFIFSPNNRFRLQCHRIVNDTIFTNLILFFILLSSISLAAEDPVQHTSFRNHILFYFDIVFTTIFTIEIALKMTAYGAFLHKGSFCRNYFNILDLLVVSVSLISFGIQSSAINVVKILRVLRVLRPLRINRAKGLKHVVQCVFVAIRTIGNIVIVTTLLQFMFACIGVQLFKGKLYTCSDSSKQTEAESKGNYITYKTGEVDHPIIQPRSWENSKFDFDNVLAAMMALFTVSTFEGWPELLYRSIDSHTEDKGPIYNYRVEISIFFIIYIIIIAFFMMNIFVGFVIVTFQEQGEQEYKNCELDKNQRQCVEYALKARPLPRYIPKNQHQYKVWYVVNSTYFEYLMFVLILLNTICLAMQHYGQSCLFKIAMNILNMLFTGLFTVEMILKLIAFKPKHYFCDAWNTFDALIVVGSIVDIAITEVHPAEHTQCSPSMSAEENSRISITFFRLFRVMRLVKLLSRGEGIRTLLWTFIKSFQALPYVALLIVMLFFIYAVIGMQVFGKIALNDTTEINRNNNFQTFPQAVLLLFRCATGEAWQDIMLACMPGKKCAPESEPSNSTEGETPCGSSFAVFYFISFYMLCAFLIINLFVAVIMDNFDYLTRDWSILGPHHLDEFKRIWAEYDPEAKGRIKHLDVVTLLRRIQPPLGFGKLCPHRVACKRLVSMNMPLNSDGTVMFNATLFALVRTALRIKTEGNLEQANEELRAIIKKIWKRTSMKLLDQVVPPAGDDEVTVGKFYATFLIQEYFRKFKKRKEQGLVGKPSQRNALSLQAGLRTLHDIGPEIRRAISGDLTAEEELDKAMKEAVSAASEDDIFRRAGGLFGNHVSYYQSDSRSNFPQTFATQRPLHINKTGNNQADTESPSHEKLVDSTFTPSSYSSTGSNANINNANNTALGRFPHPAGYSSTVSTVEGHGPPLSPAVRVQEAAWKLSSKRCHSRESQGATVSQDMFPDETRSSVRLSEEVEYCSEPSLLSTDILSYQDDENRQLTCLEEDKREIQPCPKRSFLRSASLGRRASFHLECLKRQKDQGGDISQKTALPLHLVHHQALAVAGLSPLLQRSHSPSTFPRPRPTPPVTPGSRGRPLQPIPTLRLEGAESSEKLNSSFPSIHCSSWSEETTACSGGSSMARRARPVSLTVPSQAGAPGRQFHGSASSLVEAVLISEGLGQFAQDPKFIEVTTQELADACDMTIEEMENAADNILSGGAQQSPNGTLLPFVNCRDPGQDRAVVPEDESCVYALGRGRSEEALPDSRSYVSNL

- inhibition (INH) [1]: Active
- inhibition (INH) [2]: Not Active
- inhibition (INH) [5]: Active
- inhibition (INH) [9]: Active
- inhibition (INH) [12]: Not Active
- inhibition (INH) [16]: Dose-Dependent Effect
SMILES: O=C(Nc1ccccc1)c1ccccc1OCc1nc2cc3cccnc3cc2nc1COc1ccccc1C(=O)Nc1ccccc1
- Activity [3]: inactive
- inhibition (INH) [4]: Not Active
- Activity [6]: Non-Toxic
- Activity [7]: Active
- Activity [8]: Active
- Activity [10]: Active
- Activity [11]: 50%
- Activity [13]: Active
- Activity [14]: Active
- Activity [15]: inactive

Source: ChEMBL document CHEMBL5608187, “Discovery of pyridoquinoxaline-based new P-gp inhibitors as coadjutant against Multi Drug Resistance in cancer” (Eur J Med Chem, 2024)
